Measured values taken from ChEMBL document CHEMBL4422698, “Wortmannin and Wortmannine Analogues from an Undescribed Niesslia sp” (2019).
Values after ≈ are worked out from the molar mass of the structure shown. Active and inactive are the calls of the source. No cut-off for these calls is given here.

How the values were obtained:
Cryptococcus neoformans [1] = assay: Antifungal activity against Cryptococcus neoformans H99 assessed as zone of inhibition at 50 ug/disk by disk diffusion method; type: functional; details: for inhibition zone (IZ): var grubii H99; for zone of inhibition at 50 µg/disc: var grubii H99, read-out: IZ
Method in brief: (§1)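 Agar disk diffusion zone-of-inhibition assay on C. albicans ATCC 10231, C. neoformans H99 and S. aureus ATCC 43330, run per NCCLS recommendations. Compound applied at 50 μg/disk, amphotericin B control at 25 μg/disk. Inhibition zone diameter recorded in mm.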

Candida albicans [2] = assay: Antifungal activity against Candida albicans ATCC 10231 assessed as zone of inhibition at 50 ug/disk by disk diffusion method; type: functional; details: for zone of inhibition at 50 µg/disc: read-out: IZ; method in brief: as §1
Staphylococcus aureus = assay: Antibacterial activity against Staphylococcus aureus ATCC 43330 assessed as zone of inhibition at 50 ug/disk by disk diffusion method; type: functional, organism-based; method in brief: as §1
Cryptococcus neoformans [3] = assay: Antifungal activity against Cryptococcus neoformans H99 assessed as zone of inhibition at 25 ug/disk by disk diffusion method; type: functional; details: var grubii H99, read-out: IZ; method in brief: as §1
Candida albicans [4] = assay: Antifungal activity against Candida albicans ATCC 10231 assessed as zone of inhibition at 25 ug/disk by disk diffusion method; type: functional; details: read-out: IZ
Aspergillus fumigatus = assay: Antifungal activity against Aspergillus fumigatus measured after 48 hrs by broth microdilution method; type: functional
Method in brief: (§2)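 NCCLS serial broth microdilution in RPMI-1640 with 0.165 M MOPS, pH 7.0. Compounds dissolved in DMSO and serially diluted in the medium. MIC-50 taken spectrophotometrically as the lowest concentration giving 50% growth inhibition versus the untreated control. Read at 48 h for C. albicans and A. fumigatus, 72 h for C. neoformans.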

Candida albicans [5] = assay: Antifungal activity against Candida albicans ATCC 10231 measured after 48 hrs by broth microdilution method; type: functional; details: ATCC 10231, 48 h; method in brief: as §2
Cryptococcus neoformans [6] = assay: Antifungal activity against Cryptococcus neoformans H99 measured after 72 hrs by broth microdilution method; type: functional; details: var grubii H99 ; method in brief: as §2
[7] = system: Schizosaccharomyces pombe; assay: Ratio of MIC50 for Schizosaccharomyces pombe isolate MJ1682 harboring efflux mutant to MIC50 for Schizosaccharomyces pombe SAK1; type: functional
Method in brief: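 S. pombe efflux mutant MJ1682 (caf5::bsdR pap1-del pmd1-del mfs1-del bfr1-del) and wild-type SAK1 grown in YES medium for 72 h with serially diluted compound. Viability read on a plate reader with Alamar Blue, itraconazole as positive control. Ratio of the MIC50 of the mutant to that of the wild type.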

Candida albicans [8] = assay: Antifungal activity against Candida albicans ATCC 10231 at 25 uM measured after 24 hrs

SMILES | inhibition zone (IZ) (Cryptococcus neoformans [1]) | inhibition zone (IZ) (Candida albicans [2]) | inhibition zone (IZ) (Staphylococcus aureus) | further results
COC[C@H]1OC(=O)[C@@H]2[C@@H](O)NC(=O)[C@@]23C(=O)C2=C([C@H](OC(=O)C(C)C)C[C@]4(C)C(=O)CC[C@@H]24)[C@@]13C | inactive | inactive | inactive | 
C[C@@H]1[C@H](O)[C@@H](C)/C=C/C=C/C=C/C=C/C=C/C=C/C=C/[C@H](O[C@@H]2O[C@H](C)[C@@H](O)[C@H](N)[C@@H]2O)C[C@@H]2O[C@](O)(C[C@@H](O)C[C@@H](O)[C@H](O)CC[C@@H](O)C[C@@H](O)CC(=O)O[C@H]1C)C[C@H](O)[C@H]2C(=O)O [AMPHOTERICIN B] |  |  |  | zone of inhibition at 25 µg/disc (Cryptococcus neoformans [3]): 13 mm; zone of inhibition at 25 µg/disc (Candida albicans [4]): 10 mm
CCC(C)C(=O)O[C@@H]1C[C@]2(C)C(=O)CC[C@H]2C2=C1[C@@]1(C)[C@@H](COC)OC(=O)[C@@H]3[C@H](O)NC(=O)[C@@]31C2=O (stereo not given in full) | inactive | inactive | inactive | 
COC[C@H]1OC(=O)c2coc3c2[C@@]1(C)C1=C(C3=O)[C@@H]2CCC(=O)[C@@]2(C)C[C@H]1OC(=O)C(C)C |  |  | inactive | zone of inhibition at 50 µg/disc (Cryptococcus neoformans [1]): 13 mm; zone of inhibition at 50 µg/disc (Candida albicans [2]): 25 mm
CCC(C)C(=O)O[C@@H]1C[C@]2(C)C(=O)CC[C@H]2C2=C1[C@]1(C)c3c(coc3C2=O)C(=O)O[C@@H]1COC (stereo not given in full) |  |  | inactive | zone of inhibition at 50 µg/disc (Cryptococcus neoformans [1]): 16 mm; zone of inhibition at 50 µg/disc (Candida albicans [2]): 25 mm; MIC50 (Aspergillus fumigatus): 200 µM (≈ 94.1 µg/mL); MIC50 (Candida albicans [5]): 200 µM (≈ 94.1 µg/mL); MIC50 (Cryptococcus neoformans [6]): 100 µM (≈ 47.1 µg/mL); Ratio [7]: 0.1; Activity (Candida albicans [8]): Active
COC[C@H]1OC(=O)[C@@H]2[C@H](O)NC(=O)[C@@]23C(=O)C2=C([C@H](OC(=O)C(C)C)C[C@]4(C)C(=O)CC[C@@H]24)[C@@]13C | inactive | inactive | inactive | 
CCC(C)C(=O)O[C@@H]1C[C@]2(C)C(=O)CC[C@H]2C2=C1[C@@]1(C)[C@@H](COC)OC(=O)[C@@H]3[C@@H](O)NC(=O)[C@@]31C2=O (stereo not given in full) | inactive | inactive | inactive | 
